This passage reports IC50 results from ChEMBL document CHEMBL3585348, “Armochaetoglobins A-J: Cytochalasan Alkaloids from Chaetomium globosum TW1-1, a Fungus Derived from the Terrestrial Arthropod Armadillidium vulgare” (J Nat Prod, 2015).

A word on the IC50: it is the concentration that inhibits the measured activity by half.

The subject of one test is SW480. In words: Cytotoxicity against human SW480 cells assessed as cell viability after 48 hrs by MTS assay. The note with it: SW480, 48 h. Format: functional, cell-based. The procedure, abridged:
(§1)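 Adherent cells grown in DMEM or RPMI1640 with 10% FBS at 37 °C in 5% CO2, seeded in 96-well plates, and left to adhere 12 h. Compounds were added at 0.0625, 0.32, 1.6, 8 and 40 μM for 48 h, in triplicate, with cisplatin and paclitaxel as positive controls. MTS (5 mg/mL) was added for 4 h at 37 °C, cells lysed in 10% SDS, and OD read at 595 nm.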
(In general: Formazan colour is commonly taken as a measure of viable cells.)

A further test relates to A549. Description: Cytotoxicity against human A549 cells assessed as cell viability after 48 hrs by MTS assay. As to conditions: A549, 48 h. Format: functional, cell-based. In short, it runs like this: as §1
Another test deals with MCF7. Description: Cytotoxicity against human MCF7 cells assessed as cell viability after 48 hrs by MTS assay. It counts as functional, cell-based. As to conditions: MCF7, 48 h. The procedure, abridged: as §1
In another test the test system is HL-60. In words: Cytotoxicity against human HL60 cells assessed as cell viability after 48 hrs by MTS assay. It counts as functional, cell-based. As to conditions: HL-60, 48 h. The procedure, abridged:
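HL-60 suspension cells grown in DMEM or RPMI1640 with 10% FBS at 37 °C in 5% CO2, seeded at 1 × 10^5 cells/mL just before dosing. Exposure was 48 h, in triplicate, at 0.0625–40 μM (five concentrations), with cisplatin and paclitaxel controls. MTS (5 mg/mL) was added for 4 h at 37 °C, followed by 10% SDS lysis and OD at 595 nm.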

A short description of test [1]: Cytotoxicity against human BEAS2B cells assessed as cell viability after 48 hrs by MTS assay. It counts as cell-based. As to conditions: BEAS-2B. In short, it runs like this:
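Noncancerous human bronchial epithelial BEAS-2B cells grown in DMEM or RPMI1640 with 10% FBS at 37 °C in 5% CO2, seeded in 96-well plates and allowed 12 h to adhere before compound addition. Viability was read after adding MTS (5 mg/mL) for 4 h at 37 °C, lysing in 10% SDS, and measuring formazan OD at 595 nm.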

The next test has as its system SMMC-7721. Description: Cytotoxicity against human SMMC7721 cells assessed as cell viability after 48 hrs by MTS assay. It counts as functional, cell-based. As to conditions: SMMC-7721, 48 h. The procedure, abridged: as §1

The structures appear in SMILES notation.

With `C/C(=C\C(C)C/C=C/[C@H]1[C@@H]2O[C@]2(C)[C@@H](C)[C@H]2[C@H](Cc3c[nH]c4ccccc34)NC(=O)[C@]21C(=O)CCCO)CO` (stereo not given in full), the IC50 with SW480 is > 40 µM; in the test on A549, 30.9 µM; in the test with MCF7 it was > 40 µM; in the test with HL-60 it was 16.5 µM; in test [1], 23.1 µM; with SMMC-7721, 19.4 µM.
In the case of `C/C(C=O)=C\C(C)C/C=C/[C@H]1[C@@H]2O[C@]2(C)[C@@H](C)[C@H]2[C@H](Cc3c[nH]c4ccccc34)NC(=O)[C@]21C(=O)CCCO` (stereo not given in full), the IC50 in the test on SW480 was > 40 µM; in the test with A549, 16.3 µM; in the test on MCF7 it was > 40 µM; in the test with HL-60, 11.9 µM; in test [1] it was 15.5 µM; in the test with SMMC-7721 it was 10.6 µM.
For the compound `C/C(C=O)=C\C(C)C/C=C/[C@H]1[C@@H]2O[C@]2(C)[C@@H](C)[C@H]2[C@H](Cc3c[nH]c4ccccc34)NC(=O)[C@]21C(=O)CCC(=O)O` (stereo not given in full), the IC50 in the test with SW480 is > 40 µM; in the test with A549, > 40 µM; with MCF7, > 40 µM; with HL-60, > 40 µM; in test [1] it was > 40 µM; with SMMC-7721, 25 µM.
With `COC(=O)CCC(=O)[C@@]12C(=O)N[C@@H](Cc3c[nH]c4ccccc34)[C@@H]1[C@H](C)[C@@]1(C)O[C@H]1[C@@H]2/C=C/CC(C)/C=C(\C)C=O` (stereo not given in full), the IC50 in the test with SW480 is 38.2 µM; in the test with A549, 19.8 µM; in the test on MCF7, 22.7 µM; in the test on HL-60, 14 µM; in test [1], 5.68 µM; in the test with SMMC-7721, 10.8 µM.
Take `C/C1=C\[C@@H](C)C/C=C/[C@H]2C=C(CO)[C@@H](C)[C@H]3[C@H](Cc4c[nH]c5ccccc45)NC(=O)[C@]32C(=O)CCC(=O)C1`: the 50% inhibitory concentration (IC50) (in the test on SW480; in the test on A549; in the test on MCF7; in the test with HL-60; in test [1]; in the test with SMMC-7721) was > 40 µM in each case.
As for `CC1=C[C@@H]2/C=C/C[C@H](C)/C=C(\C)C(=O)[C@@H](O)CCC(=O)[C@]23C(=O)N[C@@H](Cc2c[nH]c4ccccc24)[C@@H]3[C@@H]1C`, the IC50 with SW480 turned out to be 20.6 µM; with A549 it was 14.3 µM; in the test with MCF7 it was 14.8 µM; in the test with HL-60 it was 12.6 µM; in test [1], 16 µM; with SMMC-7721 it was 13.8 µM.
Turning to `C/C1=C\[C@@H](C)C/C=C/[C@H]2C=C(CO)[C@@H](C)[C@H]3[C@H](Cc4c[nH]c5ccccc45)NC(=O)[C@]32C(=O)/C=C/C(=O)[C@@H]1O`, the IC50 is 3.9 µM with SW480; 8.01 µM in the test with A549; 4.06 µM with MCF7; 3.31 µM with HL-60; 3.34 µM in test [1]; 9.83 µM with SMMC-7721.
As for `CC1=C[C@@H]2/C=C/C[C@H](C)/C=C(\C)[C@@H](O)[C@@H](O)CCC(=O)[C@]23C(=O)N[C@@H](Cc2c[nH]c4ccccc24)[C@@H]3[C@@H]1C`, the concentration for half-maximal inhibition (IC50) (in the test on SW480; with A549; with MCF7; with HL-60; in test [1]; in the test on SMMC-7721) was > 40 µM each time.
Take `C/C1=C\[C@@H](C)C/C=C/[C@H]2[C@H](O)[C@@]3(C)O[C@@]4(Cc5c[nH]c6ccccc56)NC(=O)[C@]2(C(=O)CCC(=O)C1=O)[C@H]4[C@@H]3C`: the IC50 in the test with SW480 was 35.3 µM; in the test on A549, 17.7 µM; in the test on MCF7, 19.1 µM; in the test on HL-60, 18.2 µM; in test [1], 16.6 µM; in the test with SMMC-7721, 17.4 µM.
Regarding `CC(=O)O[C@H]1C(=O)[C@@]2(C)[C@H]([C@H](OC(=O)c3ccccc3)[C@]3(O)C[C@H](OC(=O)[C@H](O)[C@@H](NC(=O)c4ccccc4)c4ccccc4)C(C)=C1C3(C)C)[C@]1(OC(C)=O)CO[C@@H]1C[C@@H]2O` [PACLITAXEL], the IC50 in the test with SW480 was < 0.008 µM; in the test on A549, < 0.008 µM; in the test on MCF7 it was < 0.008 µM; in the test on HL-60 it was < 0.008 µM; in test [1], 0.58 µM; in the test on SMMC-7721 it was < 0.008 µM.
